Laboratory results as given in ChEMBL document CHEMBL5724801, “EUbOPEN Chemogenomics Library - Multiplex” (2024).
Where “and” joins values, the source holds several entries; their conditions need not be identical. Identical values can stand only once.

Tested on: HEK-293T
Test: Multiplex assay against HEK293T
Format: toxicity, cell-based
Details: human
In short: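 Values for tubulin, mitochondrial-mass and membrane-permeability phenotypes are per cents of cells with healthy nuclei. These cells were identified by CellPathfinder machine-learning gating of live cells that had been stained at seeding with Hoechst33342, BioTracker Green Microtubule Cytoskeleton Dye, MitoTracker Red and Annexin V Alexa Fluor 680 and imaged on a CQ1 microscope at 37°C and 5% CO2 after compound addition. The gating first set Hoechst high-intensity objects apart from normal cells, then split normal cells into healthy, pyknosed or fragmented nuclei, and pyknosed cells into mitotic or apoptotic.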

[1] = 12 h, 1 µM, compound concentration 1 uM
[2] = 12 h, 10 µM, compound concentration 10 uM
[3] = 24 h, 1 µM, compound concentration 1 uM
[4] = 24 h, 10 µM, compound concentration 10 uM
[5] = 48 h, 1 µM, compound concentration 1 uM
[6] = 48 h, 10 µM, compound concentration 10 uM

In the case of `COc1cc(OC2CCN(C(C)=O)CC2)ccc1C(=O)N1CCC(N2C(=O)OCc3ccccc32)CC1`, the “Population Apoptotic (%)” value [1] was 28% and 48%, the “Population Fragmented Nuclei (%)” value [1] was 5% and the “Population Healthy Nuclei (%)” value [1] was 83% and 76%. The “Population Hoechst High Intensity Objects (%)” value [1] was 7%, the “Population Membrane Permeable-Phenotype (%)” value [1] was 0% and the “Population Mitochondria Different-Phenotype (%)” value [1] was 37% and 59%. The “Population Mitotic Cells (%)” value [1] was 71% and 51%, the “Population Normal (%)” value [1] was 92% and the “Population Pyknosed Nuclei (%)” value [1] was 11% and 18%. The “Population Tubulin-Different-Phenotype (%)” value [1] was 26% and 21%, the “Total Cell Count” value [1] was 477 and 381 and the “Population Apoptotic (%)” value [2] was 40% and 67%. For the same compound, the “Population Fragmented Nuclei (%)” value [2] was 9% and 4%, the “Population Healthy Nuclei (%)” value [2] was 77% and 80% and the “Population Hoechst High Intensity Objects (%)” value [2] was 8% and 6%. The “Population Membrane Permeable-Phenotype (%)” value [2] was 0%, the “Population Mitochondria Different-Phenotype (%)” value [2] was 57% and 77% and the “Population Mitotic Cells (%)” value [2] was 60% and 32%. For the same compound, the “Population Normal (%)” value [2] was 91% and 93%, the “Population Pyknosed Nuclei (%)” value [2] was 13% and 14% and the “Population Tubulin-Different-Phenotype (%)” value [2] was 47% and 40%. For the same compound, the “Total Cell Count” value [2] was 436 and 316, the “Population Apoptotic (%)” value [3] was 28% and 48% and the “Population Fragmented Nuclei (%)” value [3] was 9% and 7%. The “Population Healthy Nuclei (%)” value [3] was 78% and 80%, the “Population Hoechst High Intensity Objects (%)” value [3] was 4% and 6% and the “Population Membrane Permeable-Phenotype (%)” value [3] was 2% and 0%. The “Population Mitochondria Different-Phenotype (%)” value [3] was 25% and 40%, the “Population Mitotic Cells (%)” value [3] was 71% and 51% and the “Population Normal (%)” value [3] was 95% and 93%. For the same compound, the “Population Pyknosed Nuclei (%)” value [3] was 11% and 12%, the “Population Tubulin-Different-Phenotype (%)” value [3] was 17% and 15% and the “Total Cell Count” value [3] was 598 and 491. The “Population Apoptotic (%)” value [4] was 31% and 49%, the “Population Fragmented Nuclei (%)” value [4] was 8% and 7% and the “Population Healthy Nuclei (%)” value [4] was 78%. For the same compound, the “Population Hoechst High Intensity Objects (%)” value [4] was 3% and 4%, the “Population Membrane Permeable-Phenotype (%)” value [4] was 0% and the “Population Mitochondria Different-Phenotype (%)” value [4] was 44% and 58%. For the same compound, the “Population Mitotic Cells (%)” value [4] was 68% and 50%, the “Population Normal (%)” value [4] was 96% and 95% and the “Population Pyknosed Nuclei (%)” value [4] was 13% and 14%. The “Population Tubulin-Different-Phenotype (%)” value [4] was 36% and 29%, the “Total Cell Count” value [4] was 523 and 393 and the “Population Apoptotic (%)” value [5] was 20% and 33%. For the same compound, the “Population Fragmented Nuclei (%)” value [5] was 13% and 11%, the “Population Healthy Nuclei (%)” value [5] was 78% and 80% and the “Population Hoechst High Intensity Objects (%)” value [5] was 3% and 2%. The “Population Membrane Permeable-Phenotype (%)” value [5] was 1%, the “Population Mitochondria Different-Phenotype (%)” value [5] was 19% and 23% and the “Population Mitotic Cells (%)” value [5] was 79% and 66%. The “Population Normal (%)” value [5] was 96% and 97%, the “Population Pyknosed Nuclei (%)” value [5] was 8% and 7% and the “Population Tubulin-Different-Phenotype (%)” value [5] was 13% and 12%. The “Total Cell Count” value [5] was 902 and 655, the “Population Apoptotic (%)” value [6] was 36% and the “Population Fragmented Nuclei (%)” value [6] was 13% and 12%. For the same compound, the “Population Healthy Nuclei (%)” value [6] was 78% and 80%, the “Population Hoechst High Intensity Objects (%)” value [6] was 4% and 3% and the “Population Membrane Permeable-Phenotype (%)” value [6] was 0%. For the same compound, the “Population Mitochondria Different-Phenotype (%)” value [6] was 30% and 39%, the “Population Mitotic Cells (%)” value [6] was 63% and the “Population Normal (%)” value [6] was 95% and 96%. The “Population Pyknosed Nuclei (%)” value [6] was 8% and 7%, the “Population Tubulin-Different-Phenotype (%)” value [6] was 21% and 16% and the “Total Cell Count” value [6] was 813 and 625.
